Measured values collected from several papers.
Each line is one published result; the experiments were not run side by side.
Target: Cytoplasmic tyrosine-protein kinase BMX (BMX, Homo sapiens, UniProt P51813)
Residues used in one study (P51813 1-675): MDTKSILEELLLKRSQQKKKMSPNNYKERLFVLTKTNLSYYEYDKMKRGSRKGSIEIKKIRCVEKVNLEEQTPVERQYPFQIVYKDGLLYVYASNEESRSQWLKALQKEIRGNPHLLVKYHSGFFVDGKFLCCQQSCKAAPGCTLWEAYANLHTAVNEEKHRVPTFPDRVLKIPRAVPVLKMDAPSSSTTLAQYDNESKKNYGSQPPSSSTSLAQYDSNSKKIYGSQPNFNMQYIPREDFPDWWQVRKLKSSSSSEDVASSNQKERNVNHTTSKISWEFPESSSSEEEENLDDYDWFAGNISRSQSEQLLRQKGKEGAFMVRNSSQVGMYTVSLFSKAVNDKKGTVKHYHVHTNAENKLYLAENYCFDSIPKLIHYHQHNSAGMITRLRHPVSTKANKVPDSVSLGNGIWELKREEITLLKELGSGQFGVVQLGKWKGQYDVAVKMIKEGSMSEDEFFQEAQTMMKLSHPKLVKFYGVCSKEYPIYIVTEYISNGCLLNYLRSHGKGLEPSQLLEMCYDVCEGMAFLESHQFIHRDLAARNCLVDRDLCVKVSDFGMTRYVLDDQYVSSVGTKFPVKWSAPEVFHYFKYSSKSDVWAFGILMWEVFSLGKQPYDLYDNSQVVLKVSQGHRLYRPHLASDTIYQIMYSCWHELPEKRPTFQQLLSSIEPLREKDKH

| SMILES | effect on | method | concentration | remaining binding [%] |
| --- | --- | --- | --- | --- |
| C=CC(=O)N1CCC(C(=O)NCC(=O)N2CCN(c3nc(-c4cnc(N)nc4C(F)F)nc(N4CCOCC4)n3)CC2)CC1 | binding | competition with immobilised ligand | 1 µM | 99 |
| CN(C)c1nccc(-c2cnc3ncccn23)n1 | binding | – | 1 µM | 100 |
| CO[C@@H](C)c1c(Nc2ccc([C@H](N(C)C(=O)C3CCS(=O)(=O)CC3)C(F)(F)F)cc2)cnc2cc(Cl)nn12 | cell-free assay | competition with immobilised ligand | 1 µM | 99 |
| C[C@H]1CCN(c2nccc(-c3cnn4ncccc34)n2)C1 | binding | – | 1 µM | 84 |
| O=C(c1ccc(Nc2ncc(Cl)c(-c3ccc(Cl)s3)n2)cc1)N1CCC(N2CCCC2)CC1 | binding | competition with immobilised ligand | 1 µM | 79 |
| CCOCCn1cc(C(=O)Nc2ccc(-n3nc(-c4cccnc4)cc3C(F)(F)F)cn2)ccc1=O | cell-free assay | competition with immobilised ligand | 1 µM | 84 |
| CN(c1nccc(-c2cnn3ncccc23)n1)C1CC1 | binding | – | 1 µM | 82 |
| O=C(NCCCN1CCOCC1)c1ccc(Nc2ncc(Cl)c(-c3ccc(Cl)s3)n2)cc1 | binding | competition with immobilised ligand | 1 µM | 89 |
| COc1cnc(Nc2cccc(S(N)(=O)=O)c2)nc1N1CCN(c2ccccc2)CC1 | binding | competition with immobilised ligand | 1 µM | 93 |
| O=C(NCC1CCOCC1)c1n[nH]cc1NC(=O)c1c(F)cccc1F | binding | competition with immobilised ligand | 1 µM | 100 |
| CC(=O)c1c(NS(C)(=O)=O)c2cc(-c3ccc(Cl)cc3)c(-c3ccc(Cl)cc3Cl)nc2n(C)c1=O | cell-free assay | competition with immobilised ligand | 1 µM | 100 |
| F[C@@H]1CCN(c2nccc(-c3cnn4ncccc34)n2)C1 | binding | – | 1 µM | 83 |
| CCCOc1ccc([C@H]2[C@H](C(=O)O)[C@@H](c3ccc4c(c3)OCO4)CN2CC(=O)Nc2c(CC)cccc2CC)cc1 | cell-free assay | competition with immobilised ligand | 1 µM | 100 |
| CCN1CCN(Cc2ccc(C(=O)Nc3ccc(C)c(Oc4ccc5c(c4)CC(=O)N5)c3)cc2C(F)(F)F)CC1 | binding | competition with immobilised ligand | 1 µM | 88 |
| C[C@@H](c1cccc(C#N)c1)n1cc(Cl)cc(C(N)=O)c1=N | cell-free assay | competition with immobilised ligand | 1 µM | 95 |
| CN(C)c1nccc(-c2cnn3ncccc23)n1 | binding | – | 1 µM | 87 |
| CNC(=O)[C@@H]1CC[C@@H](n2c(-c3ccc4cnccc4c3)nc3ccc(C(=O)NCc4cccc(C(N)=O)c4)cc32)C1 | binding | competition with immobilised ligand | 1 µM | 100 |
| Cc1cnc(Nc2ccc(C(=O)N3CCC(N4CCCC4)CC3)cc2)nc1-c1cc2ccccc2s1 | binding | competition with immobilised ligand | 1 µM | 75 |
| Cc1cnn2ncc(-c3ccnc(N(C)C)n3)c2c1 | binding | – | 1 µM | 96 |
| Cc1cc(-n2nc(Cc3cc(F)cc(C(F)(F)F)c3)nc2C)ccc1C(N)=O | cell-free assay | competition with immobilised ligand | 1 µM | 100 |
| c1cncc(-c2cccc(Nc3nccc(NC4CCCCC4)n3)c2)c1 | binding | competition with immobilised ligand | 10 µM | 82 |
